According to ChEMBL document CHEMBL1131324 (J Med Chem, 1998):

Assays:
[1] = molecular target: T1, Serotonin 1 receptors; 5-HT1B & 5-HT1D (Homo sapiens) (UniProt P28222+P28221); conditions: Cavia porcellus
[2] = molecular target: Serotonin 4 (5-HT4) receptor (Sus scrofa, UniProt Q6Q253); assay: Compound was tested for binding affinity against piglet hippocampus 5-hydroxytryptamine 4 receptor; format: tissue-based
In short: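 pKi from displacement of [125I]SB-207710 in piglet hippocampus. Radioligand and a range of test concentrations incubated 30–45 min at 37 °C, then rapidly filtered, washed with ice-cold buffer and counted by scintillation.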

[3] = test system: Cavia porcellus; assay: Body temperature drop at 4.6 mg/kg po dosage in Guinea pig.; format: functional
[4] = molecular target: 5-hydroxytryptamine receptor 1F (Homo sapiens, UniProt P30939); assay: Compound was tested for binding affinity against human 5-hydroxytryptamine 1F receptor
In short: (§1)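 Competition binding giving pKi. Human cloned 5-HT1A in HEK 293 cells vs [3H]-8-OH-DPAT; human 5-HT1E and 5-HT1F in CHO cells vs [3H]-5-HT. Radioligand with a concentration range of test compound, 30–45 min at 37 °C. Rapid filtration, ice-cold buffer wash, scintillation counting. Mean ± SEM, or individual values where n = 2.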

[5] = molecular target: 5-hydroxytryptamine receptor 2A (Homo sapiens, UniProt P28223); assay: Binding affinity for human 5-hydroxytryptamine 2A receptor
In short: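 Human cloned receptor expressed in HEK 293 cells; displacement of [³H]ketanserin in 50 mM Tris-HCl (pH 7.7 at 25 °C). Test compound over a concentration range, 30-45 min at 37 °C; filtration with ice-cold buffer wash, bound label by scintillation counting; pKi reported as mean (SEM, n) or individual values where n = 2.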

[6] = molecular target: T1, Serotonin 1 receptors; 5-HT1B & 5-HT1D (Homo sapiens); conditions: Cavia porcellus; 0.3 mg/kg
[7] = organism: Cavia porcellus; assay: (§2) Compound was tested for % of SK & F 99101H controls on induced Hypothermia at 4 h postdose treatment.; format: functional
In short: (§3)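 Male Dunkin-Hartley guinea pigs, n = 6/group. Compound given 5.0 mg/kg po, then SK&F 99101H 30 mg/kg ip at 2, 4, 8 or 24 h postdose; 8 and 24 h data come from a second independent experiment. Rectal temperature measured by probe 4–5 cm deep. Mean maximum temperature drop, also expressed as % of SK&F 99101H controls.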

[8] = organism: Cavia porcellus; assay: Compound was tested for % of SK & F 99101H controls on induced Hypothermia at 8 hr postdose treatment.; format: functional
In short: as §3

[9] = molecular target: T1, Serotonin 1 receptors; 5-HT1B & 5-HT1D (Homo sapiens); conditions: Cavia porcellus; remark: listed apart in the source
[10] = organism: Cavia porcellus; assay: Body temperature drop at SK & F 99101H positive control dose (* p< 0.01 vs vehicle/vehicle controls) in Guinea pig.; format: functional
[11] = molecular target: T1, Serotonin 1 receptors; 5-HT1B & 5-HT1D (Homo sapiens); conditions: Cavia porcellus; remark: listed apart in the source
[12] = molecular target: T1, Serotonin 1 receptors; 5-HT1B & 5-HT1D (Homo sapiens); conditions: Cavia porcellus; 1.0 mg/kg
[13] = organism: Cavia porcellus; assay: Mean maximum temperature drop on SK & F 99101H (-1.73(0.17)) -induced Hypothermia at 4 hr postdose treatment(** p< 0.01 vs SK & F 99101H controls).; format: functional
In short: as §3

[14] = molecular target: Beta-1 adrenergic receptor (Homo sapiens, UniProt P08588); assay: Compound was tested for binding affinity against human cloned Beta-1 adrenergic receptor
In short: (§4)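 Radioligand competition run to literature procedures, giving pKi. Receptor preparation incubated with radioligand and a range of test concentrations for 30–45 min at 37 °C. Rapid filtration, ice-cold buffer wash, dried filters scintillation-counted. Mean ± SEM, or individual values where n = 2.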

[15] = organism: Cavia porcellus; assay: Compound was tested for % of SK & F 99101H controls on induced Hypothermia at 2 hr postdose.; format: functional
In short: as §3

[16] = molecular target: D(3) dopamine receptor (Homo sapiens, UniProt P35462); assay: Compound was tested for binding affinity against human cloned Dopamine receptor D3
In short: (§5)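 Human D2 or D3 receptors expressed in CHO cells, displacement of [3H]spiperone, giving pKi. Incubated 30–45 min at 37 °C with a range of test concentrations. Filtered, washed with ice-cold buffer, bound label counted by scintillation.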

[17] = test system: Cavia porcellus; assay: Body temperature drop at 2.2 mg/kg po dosage in Guinea pig.; format: functional
[18] = molecular target: T1, Serotonin 1 receptors; 5-HT1B & 5-HT1D (Homo sapiens); conditions: Cavia porcellus; remark: listed apart in the source
[19] = molecular target: T1, Serotonin 1 receptors; 5-HT1B & 5-HT1D (Homo sapiens); conditions: Cavia porcellus; remark: listed apart in the source
[20] = molecular target: Alpha-1A adrenergic receptor (Rattus norvegicus, UniProt P43140); assay: Compound was tested for binding affinity against Alpha-1A adrenergic receptor (rat submaxillary gland)
In short: as §4

[21] = molecular target: 5-hydroxytryptamine receptor 2C (Homo sapiens, UniProt P28335); assay: Compound was tested for binding affinity against human 5-hydroxytryptamine 2C receptor
In short: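 Competition binding against human cloned 5-HT2C receptor expressed in HEK 293 cells. [3H]mesulergine was the radioligand. Incubation in 50 mM Tris-HCl (pH 7.7 at 25 °C) with a range of test concentrations for 30–45 min at 37 °C. Samples were rapidly filtered, washed with ice-cold buffer, and counted by scintillation. pKi is given as mean (SEM, n) or as individual values where n = 2.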

[22] = molecular target: Beta-2 adrenergic receptor (Homo sapiens, UniProt P07550); assay: Compound was tested for binding affinity against human cloned Beta-2 adrenergic receptor
In short: as §4

[23] = molecular target: T2, 5-hydroxytryptamine receptor 1B (Homo sapiens, UniProt P28222); assay: Effect of compound on [35S]GTP-gamma-S, radioligand binding CHO cells expressing human 5-hydroxytryptamine 1B receptor; format: functional, cell-based
[24] = organism: Cavia porcellus; assay: Mean maximum temperature drop on SK & F 99101H (-1.72(0.09)) -induced Hypothermia at 2 hr postdose treatment(**p< 0.01 vs SK & F 99101H controls).; format: functional
In short: as §3

[25] = molecular target: T1, Serotonin 1 receptors; 5-HT1B & 5-HT1D (Homo sapiens); conditions: Cavia porcellus; remark: listed apart in the source
[26] = test system: Cavia porcellus; assay: Body temperature drop at 10 mg/kg po dosage in Guinea pig.; format: functional
[27] = test system: Cavia porcellus; assay: Body temperature drop at 22 mg/kg po dosage in Guinea pig; format: functional
[28] = molecular target: 5-hydroxytryptamine receptor 1A (Homo sapiens, UniProt P08908); assay: Compound was tested for binding affinity against human 5-hydroxytryptamine 1A receptor
In short: as §1

[29] = organism: Cavia porcellus; assay: Compound was tested for % of SK & F 99101H controls on induced Hypothermia at 24 hr postdose treatment.; format: functional
In short: as §3

[30] = molecular target: Muscarinic acetylcholine receptor M2 (Homo sapiens, UniProt P08172); assay: Compound was tested for binding affinity against human cloned Muscarinic acetylcholine receptor M2
In short: as §4

[31] = molecular target: 5-hydroxytryptamine receptor 1E (Homo sapiens, UniProt P28566); assay: Compound was tested for binding affinity against human 5-hydroxytryptamine 1E receptor
In short: as §1

[32] = molecular target: T1, Serotonin 1 receptors; 5-HT1B & 5-HT1D (Homo sapiens); conditions: Cavia porcellus; 10.0 mg/kg
[33] = molecular target: Alpha-1B adrenergic receptor (Rattus norvegicus, UniProt P15823); assay: Compound was tested for binding affinity against Alpha-1B adrenergic receptor (rat liver, [3H] prazosin)
In short: as §4

[34] = molecular target: Muscarinic acetylcholine receptor M1 (Homo sapiens, UniProt P11229); assay: Compound was tested for binding affinity against human cloned Muscarinic acetylcholine receptor M1
In short: as §4

[35] = organism: Cavia porcellus; assay: Mean maximum temperature drop on SK & F 99101H (-1.22(0.27)) -induced Hypothermia at 8 hr postdose treatment(* p< 0.05 vs SK & F 99101H controls).; format: functional
In short: as §3

[36] = molecular target: Histamine H2 receptor (Cavia porcellus, UniProt P47747); assay: Compound was tested for binding affinity towards Histamine H2 receptor
In short: as §4

[37] = molecular target: Histamine H1 receptor (Cavia porcellus, UniProt P31389); assay: Compound was tested for binding affinity against Histamine H1 receptor.
In short: as §4

[38] = molecular target: Alpha-2B adrenergic receptor (Mus musculus, UniProt P30545); assay: Compound was tested for binding affinity against Alpha-2B adrenergic receptor (NG 108-15 cells) using [3H]RX-821002) as radioligand; format: cell-based
In short: as §4

[39] = organism: Cavia porcellus; assay: Effect on SK & F 99101H (-2.60(1.37) -induced Hypothermia at 24 hr postdose treatment in guinea pig(** p< 0.01 vs SK & F 99101H controls).; format: functional
In short: as §3

[40] = molecular target: T1, Serotonin 1 receptors; 5-HT1B & 5-HT1D (Homo sapiens); conditions: Cavia porcellus; 3.0 mg/kg
[41] = organism: Cavia porcellus; assay: Mean maximum temperature drop on SK & F 99101H (-2.23(0.13)) -induced Hypothermia at 8 hr postdose treatment(** p< 0.01 vs SK & F 99101H controls).; format: functional
In short: as §3

[42] = molecular target: Alpha-2A adrenergic receptor (Homo sapiens, UniProt P08913); assay: Compound was tested for binding affinity against human cloned Alpha-2A adrenergic receptor
In short: as §4

[43] = molecular target: D(2) dopamine receptor (Homo sapiens, UniProt P14416); assay: Compound was tested for binding affinity against human cloned Dopamine receptor D2
In short: as §5

[44] = organism: Cavia porcellus; assay: as §2; format: functional; remark: listed apart in the source
In short: as §3

[45] = molecular target: 5-hydroxytryptamine receptor 1D (Homo sapiens, UniProt P28221); assay: Binding affinity for human 5-hydroxytryptamine 1D receptor
[46] = molecular target: T2, 5-hydroxytryptamine receptor 1B; assay: Binding affinity for human 5-hydroxytryptamine 1B receptor

5-hydroxytryptamine receptor 2A, sequence (P28223 whole entry): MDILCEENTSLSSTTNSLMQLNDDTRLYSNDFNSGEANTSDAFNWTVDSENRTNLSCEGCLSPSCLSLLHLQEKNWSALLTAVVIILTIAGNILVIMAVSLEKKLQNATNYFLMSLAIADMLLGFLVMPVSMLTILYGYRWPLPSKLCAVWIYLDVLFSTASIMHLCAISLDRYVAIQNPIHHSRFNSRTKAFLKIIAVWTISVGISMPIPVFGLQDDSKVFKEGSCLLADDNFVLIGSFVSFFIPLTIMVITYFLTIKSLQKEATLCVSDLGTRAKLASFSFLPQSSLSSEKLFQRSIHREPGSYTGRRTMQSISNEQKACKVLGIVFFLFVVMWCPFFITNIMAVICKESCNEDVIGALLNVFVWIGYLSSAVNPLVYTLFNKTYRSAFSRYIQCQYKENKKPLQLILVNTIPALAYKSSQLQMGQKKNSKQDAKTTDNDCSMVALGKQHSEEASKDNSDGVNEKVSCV
5-hydroxytryptamine receptor 1D, sequence (P28221 whole entry): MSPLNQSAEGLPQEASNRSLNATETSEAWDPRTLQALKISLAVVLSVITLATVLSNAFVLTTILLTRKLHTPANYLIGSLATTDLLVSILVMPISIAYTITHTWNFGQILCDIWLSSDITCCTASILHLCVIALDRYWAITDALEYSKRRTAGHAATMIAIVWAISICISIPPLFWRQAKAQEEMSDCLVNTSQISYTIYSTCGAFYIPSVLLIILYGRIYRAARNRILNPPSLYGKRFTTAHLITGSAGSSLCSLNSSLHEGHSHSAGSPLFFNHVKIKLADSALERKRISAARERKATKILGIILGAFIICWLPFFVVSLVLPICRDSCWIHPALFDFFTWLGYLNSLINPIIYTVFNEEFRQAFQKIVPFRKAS
T2 sequence (P28222 whole entry): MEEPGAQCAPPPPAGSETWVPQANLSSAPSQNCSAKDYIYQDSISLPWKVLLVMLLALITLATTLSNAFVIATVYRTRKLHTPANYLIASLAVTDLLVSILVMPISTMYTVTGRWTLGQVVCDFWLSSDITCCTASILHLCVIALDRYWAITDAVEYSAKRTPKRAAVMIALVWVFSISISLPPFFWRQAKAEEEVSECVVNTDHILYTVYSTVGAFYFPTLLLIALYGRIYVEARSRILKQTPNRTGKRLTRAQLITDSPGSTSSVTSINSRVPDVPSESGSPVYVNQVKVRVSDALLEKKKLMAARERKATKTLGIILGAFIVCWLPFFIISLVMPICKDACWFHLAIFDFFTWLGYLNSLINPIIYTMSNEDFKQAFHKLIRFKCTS
Alpha-1B adrenergic receptor, sequence (P15823 whole entry): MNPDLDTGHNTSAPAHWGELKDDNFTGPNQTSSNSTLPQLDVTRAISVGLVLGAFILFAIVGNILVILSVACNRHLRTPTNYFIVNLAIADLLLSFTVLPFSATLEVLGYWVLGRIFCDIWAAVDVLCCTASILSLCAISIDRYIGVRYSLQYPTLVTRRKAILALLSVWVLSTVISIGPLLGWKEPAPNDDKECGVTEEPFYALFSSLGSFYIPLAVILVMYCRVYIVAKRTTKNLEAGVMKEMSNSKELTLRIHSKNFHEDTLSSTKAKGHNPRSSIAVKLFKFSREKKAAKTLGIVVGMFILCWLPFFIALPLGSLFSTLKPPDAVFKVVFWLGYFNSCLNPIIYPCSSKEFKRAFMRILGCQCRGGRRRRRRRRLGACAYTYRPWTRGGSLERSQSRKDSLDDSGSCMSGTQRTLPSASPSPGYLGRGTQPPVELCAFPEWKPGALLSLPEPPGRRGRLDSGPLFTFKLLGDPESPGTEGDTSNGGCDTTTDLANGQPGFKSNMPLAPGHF
5-hydroxytryptamine receptor 1E, sequence (P28566 whole entry): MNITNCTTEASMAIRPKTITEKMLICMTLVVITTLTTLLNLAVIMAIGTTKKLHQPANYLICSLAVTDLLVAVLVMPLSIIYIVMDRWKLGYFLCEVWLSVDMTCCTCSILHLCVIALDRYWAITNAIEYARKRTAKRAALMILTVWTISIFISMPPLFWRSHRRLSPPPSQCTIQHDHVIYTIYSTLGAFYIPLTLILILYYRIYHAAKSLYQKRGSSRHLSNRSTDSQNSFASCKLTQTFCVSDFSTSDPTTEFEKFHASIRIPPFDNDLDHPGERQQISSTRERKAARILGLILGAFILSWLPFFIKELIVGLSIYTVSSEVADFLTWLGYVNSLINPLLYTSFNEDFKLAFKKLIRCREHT
Histamine H1 receptor, sequence (P31389 whole entry): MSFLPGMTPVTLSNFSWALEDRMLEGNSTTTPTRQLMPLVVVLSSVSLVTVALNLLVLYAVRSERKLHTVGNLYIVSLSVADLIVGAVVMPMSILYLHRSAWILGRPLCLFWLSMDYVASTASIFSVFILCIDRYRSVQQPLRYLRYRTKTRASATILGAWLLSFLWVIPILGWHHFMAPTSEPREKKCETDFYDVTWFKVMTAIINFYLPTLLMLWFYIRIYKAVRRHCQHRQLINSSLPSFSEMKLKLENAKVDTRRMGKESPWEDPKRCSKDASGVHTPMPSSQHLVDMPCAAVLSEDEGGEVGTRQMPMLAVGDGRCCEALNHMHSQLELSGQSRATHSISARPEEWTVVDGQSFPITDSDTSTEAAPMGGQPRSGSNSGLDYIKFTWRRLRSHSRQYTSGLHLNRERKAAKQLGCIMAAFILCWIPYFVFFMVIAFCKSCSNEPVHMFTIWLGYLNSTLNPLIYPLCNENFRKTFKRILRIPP
5-hydroxytryptamine receptor 2C, sequence (P28335 whole entry): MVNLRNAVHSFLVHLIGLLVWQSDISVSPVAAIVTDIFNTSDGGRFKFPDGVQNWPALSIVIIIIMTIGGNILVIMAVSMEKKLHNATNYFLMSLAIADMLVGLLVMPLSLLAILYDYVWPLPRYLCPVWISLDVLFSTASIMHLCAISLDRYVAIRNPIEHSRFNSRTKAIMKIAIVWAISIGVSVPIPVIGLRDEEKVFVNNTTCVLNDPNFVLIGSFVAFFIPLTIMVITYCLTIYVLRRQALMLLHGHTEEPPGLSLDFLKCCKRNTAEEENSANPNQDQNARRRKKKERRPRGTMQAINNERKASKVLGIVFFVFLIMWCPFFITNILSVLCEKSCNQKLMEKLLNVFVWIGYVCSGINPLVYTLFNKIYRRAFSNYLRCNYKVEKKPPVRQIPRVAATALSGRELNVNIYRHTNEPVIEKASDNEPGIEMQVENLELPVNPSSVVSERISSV
D(2) dopamine receptor, sequence (P14416 whole entry): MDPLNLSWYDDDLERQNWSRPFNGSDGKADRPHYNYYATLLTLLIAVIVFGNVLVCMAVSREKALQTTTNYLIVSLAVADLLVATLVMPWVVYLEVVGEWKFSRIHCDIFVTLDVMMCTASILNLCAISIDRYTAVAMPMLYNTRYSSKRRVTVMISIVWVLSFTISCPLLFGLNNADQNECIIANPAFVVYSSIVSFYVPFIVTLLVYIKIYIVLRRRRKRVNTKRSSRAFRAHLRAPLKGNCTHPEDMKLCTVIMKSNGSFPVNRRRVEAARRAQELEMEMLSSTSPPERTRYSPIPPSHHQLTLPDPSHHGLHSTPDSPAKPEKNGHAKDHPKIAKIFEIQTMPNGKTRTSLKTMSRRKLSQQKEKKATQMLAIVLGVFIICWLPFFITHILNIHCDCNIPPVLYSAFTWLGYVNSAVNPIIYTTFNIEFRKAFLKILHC
Alpha-2B adrenergic receptor, sequence (P30545 whole entry): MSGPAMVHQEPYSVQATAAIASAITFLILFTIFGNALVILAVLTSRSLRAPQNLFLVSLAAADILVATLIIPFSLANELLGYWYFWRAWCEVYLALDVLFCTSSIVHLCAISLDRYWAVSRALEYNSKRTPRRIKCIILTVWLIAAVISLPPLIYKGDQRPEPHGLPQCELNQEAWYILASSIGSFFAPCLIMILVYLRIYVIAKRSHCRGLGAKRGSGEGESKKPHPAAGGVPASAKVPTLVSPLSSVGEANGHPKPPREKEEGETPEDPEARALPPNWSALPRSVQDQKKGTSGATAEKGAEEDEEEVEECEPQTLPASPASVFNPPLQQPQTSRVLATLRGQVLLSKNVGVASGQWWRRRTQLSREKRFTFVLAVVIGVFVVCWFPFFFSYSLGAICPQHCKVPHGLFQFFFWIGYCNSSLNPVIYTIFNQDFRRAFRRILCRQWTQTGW
Alpha-1A adrenergic receptor, sequence (P43140 whole entry): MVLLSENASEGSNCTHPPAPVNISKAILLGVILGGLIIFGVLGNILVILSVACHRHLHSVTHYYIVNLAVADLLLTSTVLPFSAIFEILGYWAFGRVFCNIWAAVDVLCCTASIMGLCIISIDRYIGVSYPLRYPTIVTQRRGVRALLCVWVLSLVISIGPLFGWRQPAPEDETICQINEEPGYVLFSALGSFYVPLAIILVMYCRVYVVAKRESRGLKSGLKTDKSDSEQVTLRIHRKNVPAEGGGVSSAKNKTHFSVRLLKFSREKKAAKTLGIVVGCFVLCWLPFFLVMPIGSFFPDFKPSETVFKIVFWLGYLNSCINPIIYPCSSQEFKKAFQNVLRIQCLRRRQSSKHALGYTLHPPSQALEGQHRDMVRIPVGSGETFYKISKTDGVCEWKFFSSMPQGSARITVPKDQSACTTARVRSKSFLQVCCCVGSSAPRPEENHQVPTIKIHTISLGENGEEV
5-hydroxytryptamine receptor 1F, sequence (P30939 whole entry): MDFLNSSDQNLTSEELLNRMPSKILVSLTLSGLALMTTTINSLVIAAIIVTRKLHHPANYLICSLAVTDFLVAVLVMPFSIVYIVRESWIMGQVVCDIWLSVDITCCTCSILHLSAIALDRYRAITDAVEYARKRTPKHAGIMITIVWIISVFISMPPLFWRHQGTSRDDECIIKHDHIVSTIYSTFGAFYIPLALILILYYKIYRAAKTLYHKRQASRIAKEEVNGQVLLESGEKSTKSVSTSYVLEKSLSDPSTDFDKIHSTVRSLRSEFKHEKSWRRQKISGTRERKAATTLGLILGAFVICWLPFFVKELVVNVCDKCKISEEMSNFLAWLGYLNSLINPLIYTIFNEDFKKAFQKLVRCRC

Cc1nc(-c2ccc(-c3ccc(C(=O)N4CCc5cc6c(cc54)C4(CCN(C)CC4)CO6)cc3)c(C)c2)no1 [SB-224289]
Degrees Centigrade [1]: -1.77 °C | Ki [2]: > 1000 nM | Body temperature drop [3]: -0.05 °C | Ki [4]: > 10000 nM | Ki [5]: 1580 nM | Control [6]: 93% | Control [7]: 43% | Control [8]: 48% | Body temperature drop [9]: -1.92 °C | Mean maximumtemp drop [10]: -2 °C | Degrees Centigrade [11]: -1 °C | Control [12]: 85% | Body temp drop [13]: -0.27 °C | Ki [14]: > 1000 nM | Control [15]: 22% | Ki [16]: > 1000 nM | Body temperature drop [17]: -0.23 °C | Body temp drop [18]: -0.67 °C | Body temperature drop [19]: -0.12 °C | Ki [20]: > 1000 nM | Ki [21]: 631 nM | Ki [22]: > 1000 nM | Simulation [23]: -62% | Body temp drop [24]: -0.38 °C | Degrees Centigrade [25]: -1.63 °C | Body temperature drop [26]: -0.03 °C | Body temperature drop [27]: -0.03 °C | Ki [28]: > 3160 nM | Control [29]: 50% | Ki [30]: > 1000 nM | Ki [31]: > 10000 nM | Control [32]: 35% | Ki [33]: > 1000 nM | Ki [34]: > 1000 nM | Body temp drop [35]: -0.53 °C | Ki [36]: > 1000 nM | Ki [37]: > 1000 nM | Ki [38]: > 1000 nM | Body temp drop [39]: -1.31 °C | Control [40]: 52% | Body temp drop [41]: -1.1 °C | Ki [42]: > 1000 nM | Ki [43]: > 1000 nM | Control [44]: 15%

COc1ccc(NC(=O)c2ccc(Br)c(C)c2)cc1N1CCN(C)CC1
Ki [5]: 200 nM | Ki [45]: 12.6 nM | Ki [46]: 6.31 nM

Cc1nc(-c2ccc(-c3ccc(C(=O)Nc4ccc5c(c4)C4(CCN(C)CC4)CO5)cc3)c(C)c2)no1
Ki [5]: 1000 nM | Ki [45]: 2000 nM | Ki [46]: 31.6 nM | [35S]GTPγS binding stimulation [23]: -64%

Cc1nc(-c2ccc(-c3ccc(C(=O)Nc4cc5c(c(OCCN(C)C)c4)OCC5)cc3)c(C)c2)no1
Ki [5]: 50.1 nM | Ki [45]: 25.1 nM | Ki [46]: 1.58 nM | [35S]GTPγS binding stimulation [23]: 207%

COc1ccc(NC(=O)c2ccc(-c3ccc(-c4noc(C)n4)cc3C)cc2)cc1NCCN(C)C
Ki [5]: 5.01 nM | Ki [45]: 39.8 nM | Ki [46]: 2.51 nM | [35S]GTPγS binding stimulation [23]: 108%

COc1ccc(NC(=O)c2ccc(-c3ccc(-c4noc(C)n4)cc3C)cc2)cc1CCCN(C)C
Ki [5]: 6.31 nM | Ki [45]: 100 nM | Ki [46]: 3.16 nM | [35S]GTPγS binding stimulation [23]: -44%
